Consider 13 compounds from ChEMBL document CHEMBL1287758, “Synthesis of D- and L-tyrosine-chlorambucil analogs active against breast cancer cell lines” (Bioorg Med Chem Lett, 2010).

What all share (assay type): functional, cell-based
The test system of one test is MCF7. Put plainly: Cytotoxicity against estrogen receptor-positive human MCF7 cells by MTT assay. In outline:
(§1)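 MTT read-out after 72 h continuous exposure of human breast cancer cells to compound. Each assay run in duplicate; IC50 taken from three independent experiments and reported as mean SEM. Chlorambucil served as positive control.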
(Tetrazolium dyes change colour on reduction, which living cells bring about.)

A further test concerns MDA-MB-231. Put plainly: Cytotoxicity against estrogen receptor-negative human MDA-MB-231 cells by MTT assay. In outline:
as §1

A short description of test [1]: Cytotoxicity against estrogen receptor-negative human MDA-MB-436 cells by MTT assay. The gist of the method:
as §1

In the next test the test system is MDA-MB-468. Put plainly: Cytotoxicity against estrogen receptor-negative human MDA-MB-468 cells by MTT assay. The gist of the method: as §1
[2] abbreviates: Homo sapiens, MCF7, read-out: IC50.
[3] abbreviates: Homo sapiens, MDA-MB-231, read-out: IC50.
Setting [4] is: Homo sapiens, MDA-MB-436, read-out: IC50.
The mark [5] stands for this setting: Homo sapiens, MDA-MB-468, read-out: IC50.

As usually defined, the IC50 is the point on the concentration scale where inhibition reaches its midpoint. As for `O=C(CCCc1ccc(N(CCCl)CCCl)cc1)NCCCCCCCCCCC(=O)N[C@@H](CO)Cc1ccc(O)cc1`, the IC50 is 16.3 µM in the test with MCF7 (setting [2]) and “Not Active” in the test on MDA-MB-231 (mda-mb-231).

For `O=C(O)CCCc1ccc(N(CCCl)CCCl)cc1` [CHLORAMBUCIL], the IC50 amounted to 130 µM in the test on MCF7 (setting [2]), 137 µM in the test with MDA-MB-231 (setting [3]), 132 µM in test [1] (setting [4]) and 147 µM in the test with MDA-MB-468 (setting [5]).

`COC(=O)[C@H](Cc1ccc(O)cc1)NC(=O)CCCc1ccc(N(CCCl)CCCl)cc1`: the IC50 came out at 31.9 µM in the test on MCF7 (setting [2]), 37.8 µM in the test with MDA-MB-231 (setting [3]), 15.4 µM in test [1] (setting [4]) and 62.5 µM in the test on MDA-MB-468 (setting [5]).

As to `O=C(CCCc1ccc(N(CCCl)CCCl)cc1)NCCCCCC(=O)N[C@H](CO)Cc1ccc(O)cc1`, the IC50 with MCF7 (setting [2]) turned out to be 62.2 µM; in the test with MDA-MB-231 (setting [3]), 55.1 µM; in test [1] (setting [4]) it was 28.9 µM; with MDA-MB-468 (setting [5]), 77.3 µM.

For the compound `O=C(CCCc1ccc(N(CCCl)CCCl)cc1)N[C@H](CO)Cc1ccc(O)cc1`, the IC50 in the test on MCF7 (setting [2]) is 34.1 µM; in the test with MDA-MB-231 (setting [3]), 39.6 µM; in test [1] (setting [4]), 24.4 µM; in the test with MDA-MB-468 (setting [5]) it was 55.1 µM.

For the compound `O=C(CCCc1ccc(N(CCCl)CCCl)cc1)NCCCCCC(=O)N[C@@H](CO)Cc1ccc(O)cc1`, in the test with MCF7 (setting [2]), the IC50 stood at 67 µM.

With `COC(=O)[C@H](Cc1ccc(O)cc1)NC(=O)CCCCCNC(=O)CCCc1ccc(N(CCCl)CCCl)cc1`, the IC50 in the test with MCF7 (setting [2]) came out at 25.4 µM; in the test with MDA-MB-231 (setting [3]), 36.8 µM; in test [1] (setting [4]), 15 µM; with MDA-MB-468 (setting [5]), 59 µM.

As for `COC(=O)[C@@H](Cc1ccc(O)cc1)NC(=O)CCCCCCCCCCNC(=O)CCCc1ccc(N(CCCl)CCCl)cc1`, the IC50 entry with MCF7 (mcf7) and in the test with MDA-MB-231 (mda-mb-231) was “Not Active” in each case.

For `O=C(CCCc1ccc(N(CCCl)CCCl)cc1)N[C@@H](CO)Cc1ccc(O)cc1`, the IC50 in the test on MCF7 (setting [2]) amounted to 31.4 µM; in the test on MDA-MB-231 (setting [3]), 29.8 µM.

As to `COC(=O)[C@H](Cc1ccc(O)cc1)NC(=O)CCCCCCCCCCNC(=O)CCCc1ccc(N(CCCl)CCCl)cc1`, the IC50 in the test on MCF7 (setting [2]) was 67.9 µM; with MDA-MB-231 (mda-mb-231), “Not Active”; in test [1] (mda-mb-436), “Not Active”; with MDA-MB-468 (mda-mb-468) it was “Not Active”.

In the case of `O=C(CCCc1ccc(N(CCCl)CCCl)cc1)NCCCCCCCCCCC(=O)N[C@H](CO)Cc1ccc(O)cc1`, the IC50 with MCF7 (setting [2]) is 19.4 µM; with MDA-MB-231 (mda-mb-231) it was “Not Active”; in test [1] (mda-mb-436) it was “Not Active”; with MDA-MB-468 (mda-mb-468) it was “Not Active”.

On to `COC(=O)[C@@H](Cc1ccc(O)cc1)NC(=O)CCCc1ccc(N(CCCl)CCCl)cc1`, for which the IC50 turned out to be 50 µM with MCF7 (setting [2]) and 47.2 µM in the test on MDA-MB-231 (setting [3]).

As to `COC(=O)[C@@H](Cc1ccc(O)cc1)NC(=O)CCCCCNC(=O)CCCc1ccc(N(CCCl)CCCl)cc1`, the IC50 with MCF7 (setting [2]) came out at 152 µM.
